Active and inactive are the calls of the source. The calls are words filed in the database; no cut-off is given here.
What was measured:
Homo sapiens [1] = species: Homo sapiens; assay: Inhibition of CCDC6/RET isoform 9 (unknown origin) expressed in mouse NIH/3T3 cells assessed as reduction in RET phosphorylation at Y1062 residue at 1 to 100 nM measured after 2 hrs by Western blot analysis; format: cell-based
Procedure, shortened: (§1)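 Serum-starved RAT1 (RET point mutants) or NIH3T3 (RET rearrangements) cells expressing short RET-9 isoform, treated 2 h; 50 μg total lysate immunoblotted with anti-phospho-Y1062 and anti-phospho-Y905 RET antibodies, normalized to total RET; ECL detection. Compound from 50 mM DMSO stock diluted in growth medium.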

[2] = molecular target: T1, SHC-transforming protein 1 (Homo sapiens) (UniProt P29353); assay: Effect on SHC phosphorylation in RET deficient human PC9 cells at 1 to 100 nM measured after 2 hrs by western blot analysis
T1 sequence (whole entry): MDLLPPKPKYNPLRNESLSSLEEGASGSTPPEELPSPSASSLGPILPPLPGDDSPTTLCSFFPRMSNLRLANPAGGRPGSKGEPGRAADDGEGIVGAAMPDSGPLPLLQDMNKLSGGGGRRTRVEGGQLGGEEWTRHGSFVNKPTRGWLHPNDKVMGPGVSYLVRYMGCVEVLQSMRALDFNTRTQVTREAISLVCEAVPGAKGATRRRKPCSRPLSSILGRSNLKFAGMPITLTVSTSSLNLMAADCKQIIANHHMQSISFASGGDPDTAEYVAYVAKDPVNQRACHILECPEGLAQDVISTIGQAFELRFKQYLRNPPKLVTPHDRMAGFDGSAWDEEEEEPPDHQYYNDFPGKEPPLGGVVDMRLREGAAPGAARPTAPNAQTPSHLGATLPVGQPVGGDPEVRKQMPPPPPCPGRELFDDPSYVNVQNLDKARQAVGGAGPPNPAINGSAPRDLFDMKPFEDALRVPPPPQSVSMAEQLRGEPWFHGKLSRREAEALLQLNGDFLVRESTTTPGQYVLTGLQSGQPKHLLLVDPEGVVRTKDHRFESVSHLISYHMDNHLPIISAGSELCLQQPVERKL

[3] = Toxicity in BALB/c nu/nu mouse assessed as change in alanine transaminase level at 10 mg/kg, po administered daily for 7 days; format: organism-based; settings: in vivo, 168 h
Procedure, shortened: (§2)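 Mice dosed orally with 10 mg/kg/day for 7 days; standard blood markers of organ damage measured.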

Mus musculus [4] = assay: In vivo inhibition of RET isoform 9 C634Y mutant transfected in mouse NIH/3T3 cells implanted BALB/c nu/nu mouse assessed as reduction in MAPK phosphorylation at 3 mg/kg, po administered once daily via gavage for 2 days measured 3 hrs post-last dose by Western blot analysis
[5] = tested on: Proto-oncogene tyrosine-protein kinase receptor Ret (Homo sapiens), P07949 [C634R]; assay: Inhibition of RET […] C634R mutant (unknown origin) expressed in mouse BAF3 cells assessed as reduction in RET phosphorylation at Y1062 residue at 0.3 to 30 nM measured after 2 hrs by Western blot analysis; format: cell-based
Procedure, shortened: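 Ba/F3 cells stably expressing long-isoform RET-51 mutants (electroporation), cultured in RPMI/10% FCS without IL-3; RET phosphorylation read by Western blot with anti-phospho-Y905 and anti-phospho-Y1062 antibodies, ECL detection.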

[6] = molecular target: T2, Macrophage colony-stimulating factor 1 receptor (Homo sapiens, UniProt P07333); assay: Inhibition of recombinant human His-tagged CSF1R cytoplasmic domain (538 to 910 residues) expressed in baculovirus expression system using peptide substrate preincubated for 60 mins followed by substrate addition by microfluidic assay
[7] = Toxicity in BALB/c nu/nu mouse assessed as change in calcium level at 10 mg/kg, po administered daily for 7 days; format: organism-based; settings: in vivo, 168 h
Mus musculus [8] = assay: In vivo inhibition of HRAS G12V mutant transfected in mouse NIH/3T3 cells implanted BALB/c nu/nu mouse assessed as reduction in MAPK phosphorylation in tumor at 1 mg/kg, po administered once daily via gavage for 3 days measured 3 hrs post-last dose by Western blot analysis; format: functional, organism-based
[9] = Inhibition of NCOA4/RET […] (unknown origin) expressed in mouse BAF3 cells assessed as reduction in cell proliferation supplemented with fresh medium containing compound for every 2 to 3 days and measured daily; format: cell-based
[10] = molecular target: T3, Coiled-coil domain-containing protein 6/Tyrosine-protein kinase receptor RET (Homo sapiens) (UniProt P07949+Q16204); assay: Inhibition of CCDC6/RET in human LC2/ad cells assessed as reduction in RET phosphorylation at Y1062 residue at 0.3 to 30 nM measured after 2 hrs by Western blot analysis; format: cell-based
[11] = molecular target: T3, Coiled-coil domain-containing protein 6/Tyrosine-protein kinase receptor RET (Homo sapiens); assay: Inhibition of CCDC6/RET in human TPC1 cells assessed as reduction in RET phosphorylation at Y1062 residue at 0.3 to 30 nM measured after 2 hrs by Western blot analysis; format: cell-based
[12] = molecular target: T3, Coiled-coil domain-containing protein 6/Tyrosine-protein kinase receptor RET (Homo sapiens); assay: Inhibition of CCDC6/RET in human LC2/ad cells assessed as reduction in SHC phosphorylation at 0.3 to 30 nM measured after 2 hrs by Western blot analysis; format: cell-based
[13] = molecular target: T3, Coiled-coil domain-containing protein 6/Tyrosine-protein kinase receptor RET (Homo sapiens); assay: Inhibition of CCDC6/RET in human TPC1 cells assessed as reduction in SHC phosphorylation at 0.3 to 30 nM measured after 2 hrs by Western blot analysis; format: cell-based
Homo sapiens [14] = species: Homo sapiens; assay: Effect on MAPK phosphorylation in RET deficient human Nthy-ori 3-1 cells at 1 to 100 nM measured after 2 hrs by western blot analysis
BCPAP = assay: Effect on MAPK phosphorylation in RET deficient human BCPAP cells at 1 to 100 nM measured after 2 hrs by western blot analysis; format: cell-based
Homo sapiens [15] = species: Homo sapiens; assay: Effect on MAPK phosphorylation in RET deficient human Calu1 cells at 1 to 100 nM measured after 2 hrs by western blot analysis
[16] = tested on: Proto-oncogene tyrosine-protein kinase receptor Ret (Homo sapiens), P07949 [C634W]; assay: Inhibition of Ret isoform 9 C634W mutant in human TT cells assessed as reduction in SHC phosphorylation at 0.3 to 30 nM measured after 2 hrs by Western blot analysis; format: cell-based
Homo sapiens [17] = species: Homo sapiens; assay: Inhibition of NCOA4/RET isoform 9 (unknown origin) expressed in mouse NIH/3T3 cells assessed as reduction in RET phosphorylation at Y1062 residue at 1 to 100 nM measured after 2 hrs by Western blot analysis; format: cell-based; procedure, shortened: as §1
[18] = Toxicity in BALB/c nu/nu mouse assessed as change in albumin level at 10 mg/kg, po administered daily for 7 days; format: organism-based; settings: in vivo, 168 h; procedure, shortened: as §2
[19] = Toxicity in BALB/c nu/nu mouse assessed as change in glucose level at 10 mg/kg, po administered daily for 7 days; format: organism-based; settings: in vivo, 168 h
[20] = Toxicity in BALB/c nu/nu mouse assessed as change in blood urea nitrogen level at 10 mg/kg, po administered daily for 7 days; format: organism-based; settings: in vivo, 168 h; procedure, shortened: as §2
[21] = molecular target: T2, Macrophage colony-stimulating factor 1 receptor; assay: Binding affinity to wild-type human partial length CSF1R (I564 to S939 residues) expressed in bacterial expression system at 100 nM by Kinomescan method relative to control

T3 sequence (P07949 29-1114 limits assumed): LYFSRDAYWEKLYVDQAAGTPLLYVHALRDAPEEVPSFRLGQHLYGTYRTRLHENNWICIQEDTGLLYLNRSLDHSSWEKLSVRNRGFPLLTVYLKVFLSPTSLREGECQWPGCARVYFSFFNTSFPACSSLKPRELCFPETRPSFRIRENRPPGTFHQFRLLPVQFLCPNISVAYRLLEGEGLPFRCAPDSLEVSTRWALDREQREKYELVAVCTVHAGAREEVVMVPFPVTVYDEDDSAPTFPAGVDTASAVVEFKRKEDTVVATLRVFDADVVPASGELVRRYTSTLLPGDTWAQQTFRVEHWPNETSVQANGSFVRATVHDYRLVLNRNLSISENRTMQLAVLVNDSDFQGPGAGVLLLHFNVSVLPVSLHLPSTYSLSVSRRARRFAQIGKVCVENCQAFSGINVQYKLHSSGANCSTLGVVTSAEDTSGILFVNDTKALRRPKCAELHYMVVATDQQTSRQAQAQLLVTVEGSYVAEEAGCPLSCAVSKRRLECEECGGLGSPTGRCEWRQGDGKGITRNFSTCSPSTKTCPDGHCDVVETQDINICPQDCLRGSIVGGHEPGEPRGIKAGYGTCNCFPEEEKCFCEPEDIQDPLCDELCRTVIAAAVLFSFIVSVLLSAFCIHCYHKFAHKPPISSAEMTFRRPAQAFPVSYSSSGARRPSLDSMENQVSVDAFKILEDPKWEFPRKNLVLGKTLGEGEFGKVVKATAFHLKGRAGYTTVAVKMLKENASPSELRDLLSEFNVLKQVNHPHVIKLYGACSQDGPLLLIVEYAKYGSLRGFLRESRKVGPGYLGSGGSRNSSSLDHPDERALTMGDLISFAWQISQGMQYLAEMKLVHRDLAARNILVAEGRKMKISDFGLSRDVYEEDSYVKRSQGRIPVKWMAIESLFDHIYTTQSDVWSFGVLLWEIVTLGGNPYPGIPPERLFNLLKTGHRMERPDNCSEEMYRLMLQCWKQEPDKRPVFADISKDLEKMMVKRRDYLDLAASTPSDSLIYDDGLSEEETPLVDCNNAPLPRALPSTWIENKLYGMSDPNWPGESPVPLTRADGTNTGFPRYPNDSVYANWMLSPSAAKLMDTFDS
T3 sequence (Q16204 2-474 partner limits assumed): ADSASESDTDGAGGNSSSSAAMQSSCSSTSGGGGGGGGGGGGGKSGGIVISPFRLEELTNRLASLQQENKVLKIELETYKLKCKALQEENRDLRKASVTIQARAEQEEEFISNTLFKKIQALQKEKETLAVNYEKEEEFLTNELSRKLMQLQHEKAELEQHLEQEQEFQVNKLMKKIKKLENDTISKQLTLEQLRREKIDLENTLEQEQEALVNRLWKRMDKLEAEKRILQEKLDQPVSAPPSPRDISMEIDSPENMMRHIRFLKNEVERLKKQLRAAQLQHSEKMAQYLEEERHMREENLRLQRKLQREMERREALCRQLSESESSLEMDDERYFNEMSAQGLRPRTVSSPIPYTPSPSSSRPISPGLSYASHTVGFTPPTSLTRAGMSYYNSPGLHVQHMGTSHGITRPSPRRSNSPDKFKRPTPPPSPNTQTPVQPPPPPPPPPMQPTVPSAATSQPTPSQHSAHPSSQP
T2 sequence (P07333 whole entry, the tested form may be a part): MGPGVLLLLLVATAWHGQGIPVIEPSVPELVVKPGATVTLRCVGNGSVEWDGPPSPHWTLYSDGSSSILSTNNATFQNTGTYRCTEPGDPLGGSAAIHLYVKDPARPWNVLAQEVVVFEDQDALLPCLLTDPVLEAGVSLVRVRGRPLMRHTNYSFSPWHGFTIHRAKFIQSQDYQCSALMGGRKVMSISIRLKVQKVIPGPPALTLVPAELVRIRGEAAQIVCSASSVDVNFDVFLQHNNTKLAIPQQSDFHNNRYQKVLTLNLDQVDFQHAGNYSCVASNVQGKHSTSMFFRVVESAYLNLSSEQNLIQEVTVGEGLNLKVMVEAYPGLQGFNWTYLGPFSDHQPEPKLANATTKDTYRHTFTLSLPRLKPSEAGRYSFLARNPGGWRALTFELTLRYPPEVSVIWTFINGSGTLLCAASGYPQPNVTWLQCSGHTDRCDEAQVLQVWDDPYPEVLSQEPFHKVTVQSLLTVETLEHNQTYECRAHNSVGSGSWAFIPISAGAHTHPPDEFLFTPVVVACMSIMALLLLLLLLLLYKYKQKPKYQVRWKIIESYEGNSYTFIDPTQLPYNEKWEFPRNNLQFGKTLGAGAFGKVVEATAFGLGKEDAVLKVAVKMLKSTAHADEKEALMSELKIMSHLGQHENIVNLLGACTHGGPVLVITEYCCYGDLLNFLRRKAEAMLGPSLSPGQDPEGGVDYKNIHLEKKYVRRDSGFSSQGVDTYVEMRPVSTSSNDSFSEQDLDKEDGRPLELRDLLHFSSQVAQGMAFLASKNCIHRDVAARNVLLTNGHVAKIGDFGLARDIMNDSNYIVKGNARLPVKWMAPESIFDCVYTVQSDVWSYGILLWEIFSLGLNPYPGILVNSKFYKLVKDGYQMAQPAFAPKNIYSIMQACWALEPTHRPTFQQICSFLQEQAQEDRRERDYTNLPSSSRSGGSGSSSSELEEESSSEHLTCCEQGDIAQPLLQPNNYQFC
Sequence of Proto-oncogene tyrosine-protein kinase receptor Ret (Homo sapiens), P07949 [C634R] (P07949 whole entry C634R, canonical isoform): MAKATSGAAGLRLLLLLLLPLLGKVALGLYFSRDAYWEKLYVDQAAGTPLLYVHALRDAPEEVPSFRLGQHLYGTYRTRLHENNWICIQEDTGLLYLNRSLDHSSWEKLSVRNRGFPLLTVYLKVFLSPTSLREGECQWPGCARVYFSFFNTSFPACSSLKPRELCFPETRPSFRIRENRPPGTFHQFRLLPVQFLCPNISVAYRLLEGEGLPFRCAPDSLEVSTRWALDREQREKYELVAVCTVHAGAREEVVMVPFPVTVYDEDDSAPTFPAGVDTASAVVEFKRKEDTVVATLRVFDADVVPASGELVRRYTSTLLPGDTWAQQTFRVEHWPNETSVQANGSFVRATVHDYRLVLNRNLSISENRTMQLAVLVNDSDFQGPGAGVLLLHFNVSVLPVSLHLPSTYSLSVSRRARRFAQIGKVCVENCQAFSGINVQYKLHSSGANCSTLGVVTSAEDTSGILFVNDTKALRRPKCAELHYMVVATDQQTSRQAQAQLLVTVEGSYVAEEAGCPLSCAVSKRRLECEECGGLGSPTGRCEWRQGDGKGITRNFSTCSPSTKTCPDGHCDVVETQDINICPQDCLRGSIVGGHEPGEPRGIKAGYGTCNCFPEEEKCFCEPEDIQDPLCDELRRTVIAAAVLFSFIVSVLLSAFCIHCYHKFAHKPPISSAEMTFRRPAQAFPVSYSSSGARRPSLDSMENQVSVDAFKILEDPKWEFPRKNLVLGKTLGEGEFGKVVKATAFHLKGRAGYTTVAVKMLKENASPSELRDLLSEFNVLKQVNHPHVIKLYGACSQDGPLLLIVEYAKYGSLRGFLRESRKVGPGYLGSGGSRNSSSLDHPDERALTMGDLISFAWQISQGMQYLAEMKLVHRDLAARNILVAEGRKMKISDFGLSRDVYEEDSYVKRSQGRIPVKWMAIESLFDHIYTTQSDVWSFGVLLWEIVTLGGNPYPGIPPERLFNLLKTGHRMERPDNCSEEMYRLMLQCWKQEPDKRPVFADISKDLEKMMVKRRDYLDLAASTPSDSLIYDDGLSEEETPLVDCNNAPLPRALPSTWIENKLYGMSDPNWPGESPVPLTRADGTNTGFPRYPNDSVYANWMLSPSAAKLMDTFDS
Sequence of Proto-oncogene tyrosine-protein kinase receptor Ret (Homo sapiens), P07949 [C634W] (P07949 whole entry C634W, canonical isoform): as the sequence (P07949 whole entry C634R, canonical isoform) above, with R634W counted along it

Q: Which results are given for `CC(C)(C)c1cc(NC(=O)Cc2ccc(-n3cnc4cc(-c5ccc(S(C)(=O)=O)cc5)ccc43)cc2)no1`?
A: inhibition (Homo sapiens [1]): Active; Activity [2]: inactive; Activity [3]: Non-Toxic; inhibition (Mus musculus [4]): Active; inhibition [5]: Active; IC50 [6]: 46 nM; Activity [7]: Non-Toxic; inhibition (Mus musculus [8]): inactive; IC50 [9]: 3.1 nM; inhibition [10]: Active; inhibition [11]: Active; inhibition [12]: Active; inhibition [13]: Active; Activity (Homo sapiens [14]): inactive; Activity (BCPAP): inactive; Activity (Homo sapiens [15]): inactive; inhibition [16]: Active; inhibition (Homo sapiens [17]): Active; Activity [18]: Non-Toxic; Activity [19]: Non-Toxic; Activity [20]: Non-Toxic; Activity [21]: > 90%
